Calls of active or inactive are those of the source. The rule behind the calls is not given here.
How the values were obtained:
Format in all cases: tissue-based
Mus musculus [1] = organism: Mus musculus; test: Inhibition of FP-TAMRA labelling of KIAA1363 in mouse brain homogenates at 10 uM pretreated for 30 mins followed by FP-TAMRA addition and measured after 20 mins by activity based protein profiling assay
Outline: (§1)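 Mouse brain membrane proteome (2 mg mL-1) preincubated 30 min at r.t. with inhibitor (10 μM) or DMSO vehicle, then labelled with TAMRA-FP, 500 nM final, 20 min at r.t. Reaction quenched with Laemmli sample buffer. Readout by gel-based competitive ABPP with Coomassie staining as loading control.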

Mus musculus [2] = organism: Mus musculus; test: Inhibition of MB064 labelling of ABHD16A in mouse brain homogenates at 10 uM pretreated for 30 mins followed by MB064 addition and measured after 20 mins by activity based protein profiling assay
Outline: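 Mouse brain membrane proteome preincubated 30 min with inhibitor (10 μM), then labelled with MB064 probe (0.25 μM, 20 min). Readout by gel-based competitive ABPP. Band intensities corrected for protein loading per lane from Coomassie staining. Means ± SEM, n = 3.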

[3] = biological target: T1, Monoglyceride lipase (Mus musculus) (UniProt O35678); test: Inhibition of FP-TAMRA labelling of MAGL in mouse brain homogenates at 10 uM pretreated for 30 mins followed by FP-TAMRA addition and measured after 20 mins by activity based protein profiling assay; outline: as §1
T1 sequence (whole entry): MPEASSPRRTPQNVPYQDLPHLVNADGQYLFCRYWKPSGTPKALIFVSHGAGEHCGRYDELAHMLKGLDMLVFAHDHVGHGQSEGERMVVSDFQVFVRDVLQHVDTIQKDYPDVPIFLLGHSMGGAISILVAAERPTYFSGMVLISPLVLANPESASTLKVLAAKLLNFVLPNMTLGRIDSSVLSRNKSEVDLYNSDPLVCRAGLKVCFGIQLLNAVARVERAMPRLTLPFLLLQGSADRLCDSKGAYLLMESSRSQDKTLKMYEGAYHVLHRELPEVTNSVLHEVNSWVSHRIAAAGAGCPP

Row | inhibition [3] | Structure (SMILES) | inhibition (Mus musculus [1]) | inhibition (Mus musculus [2])
1 | Active | O=C(N1CCC=C[C@@H]1COCc1ccccc1)n1cc(-c2ccc([N+](=O)[O-])cc2)nn1 | Active | Active
2 | Active | O=C(N1CCC=C[C@@H]1COCc1ccccc1)n1cc(-c2ccccc2)nn1 | Active | Active
3 | Active | O=C(N1C[C@@H](O)C=C[C@@H]1COCc1ccccc1)n1cc(-c2ccc(-c3ccccc3)cc2)nn1 | Active | Active

— ChEMBL document CHEMBL4261499, “Chiral disubstituted piperidinyl ureas: a class of dual diacylglycerol lipase-α and ABHD6 inhibitors” (Medchemcomm, 2017)
